pIC50: −log10 of the molar value.
Columns and labels:
[1] = Antiproliferative activity against human PC3 cells assessed as reduction in cell viability after 3 days by WST-1 cell proliferation assay; assay type: functional, cell-based; conditions: PC-3, 72 h
How it was run: (§1)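 Cells from ATCC; PC-3 and LNCaP grown in RPMI-1640, DU145 in EMEM, each with 10% FBS and 1% penicillin/streptomycin, 37 °C, 5% CO2. 3,200 cells per well, treated at 5 concentrations for 3 days with 0.25% DMSO as vehicle control. WST-1 reagent added, 3 h at 37 °C, absorbance read at 430 nm. IC50 from linear fit of at least five doses, mean of at least triplicates.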

[2] = Potency index, ratio of silibinin IC50 to compound IC50 for antiproliferative activity against human DU145 cells; assay type: functional, DU-145
How it was run: (§2)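 Ratio of silibinin IC50 to derivative IC50. Both come from the 3-day WST-1 assay run in parallel (5 doses, absorbance at 430 nm, IC50 from linear fit, at least triplicates).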

[3] = Antiproliferative activity against human DU145 cells assessed as reduction in cell viability after 3 days by WST-1 cell proliferation assay; assay type: functional, cell-based; conditions: DU-145, 72 h; how it was run: as §1
LNCaP [4] = test: Potency index, ratio of silibinin IC50 to compound IC50 for antiproliferative activity against human LNCAP cells; assay type: functional; how it was run: as §2
LNCaP [5] = test: Antiproliferative activity against human LNCAP cells assessed as reduction in cell viability after 3 days by WST-1 cell proliferation assay; assay type: functional, cell-based; conditions: 72 h; how it was run: as §1
[6] = Potency index, ratio of silibinin IC50 to compound IC50 for antiproliferative activity against human PC3 cells; assay type: functional, PC-3; how it was run: as §2

Structure (SMILES)	pIC50 [1]	Ratio IC50 [2]	pIC50 [3]	Ratio IC50 (LNCaP [4])	pIC50 (LNCaP [5])	Ratio IC50 [6]
CCCCCCCOc1cc(O)c2c(=O)c(OCCCCCCC)c(-c3ccc4c(c3)OC(c3ccc(O)c(OC)c3)C(CO)O4)oc2c1 (configuration not stated)	< 4.00	<1	< 4.00	<1	< 4.00	<1
COc1cc(O)c2c(=O)c(O)c(-c3ccc4c(c3)OC(c3ccc(O)c(OC)c3)C(CO)O4)oc2c1 (configuration not stated)	5.62	12	5.10	16	5.56	30
CCCCOc1cc(O)c2c(=O)c(OCCCC)c(-c3ccc4c(c3)OC(c3ccc(O)c(OC)c3)C(CO)O4)oc2c1 (configuration not stated)	4.34	3	4.44	1	4.33	2
CCCCCCOc1cc(O)c2c(c1)O[C@H](c1ccc3c(c1)OC(c1ccc(O)c(OC)c1)C(CO)O3)[C@@H](O)C2=O (some centres not stated)	5.22	8	4.95	26	5.78	12
CCCCCCCOc1cc(O)c2c(=O)c(O)c(-c3ccc4c(c3)OC(c3ccc(O)c(OC)c3)C(CO)O4)oc2c1 (configuration not stated)	5.15	12	5.13	9	5.32	10
CCCCCOc1cc(O)c2c(c1)O[C@H](c1ccc3c(c1)OC(c1ccc(O)c(OC)c1)C(CO)O3)[C@@H](O)C2=O (some centres not stated)	5.21	10	5.05	24	5.75	12
CCCCCCOc1cc(O)c2c(=O)c(OCCCCCC)c(-c3ccc4c(c3)OC(c3ccc(O)c(OC)c3)C(CO)O4)oc2c1 (configuration not stated)	< 4.00	<1	< 4.00	<1	< 4.00	<1
CCCOc1cc(O)c2c(=O)c(OCCC)c(-c3ccc4c(c3)OC(c3ccc(O)c(OC)c3)C(CO)O4)oc2c1 (configuration not stated)	4.76	5	4.69	4	4.96	5
CCCOc1cc(O)c2c(=O)c(O)c(-c3ccc4c(c3)OC(c3ccc(O)c(OC)c3)C(CO)O4)oc2c1 (configuration not stated)	5.33	17	5.27	10	5.36	15
CCCCCOc1cc(O)c2c(=O)c(OCCCCC)c(-c3ccc4c(c3)OC(c3ccc(O)c(OC)c3)C(CO)O4)oc2c1 (configuration not stated)	4.28	3	4.54	1	4.54	1
COc1cc(C2Oc3cc(-c4oc5cc(OCc6ccccc6)cc(O)c5c(=O)c4O)ccc3OC2CO)ccc1O (configuration not stated)	5.10	10	5.05	12	5.43	9
COc1cc(C2Oc3cc(-c4oc5cc(OCc6ccccc6)cc(O)c5c(=O)c4OCc4ccccc4)ccc3OC2CO)ccc1O (configuration not stated)	< 4.00	<1	< 4.00	<1	< 4.00	<1
CCCCCOc1cc(O)c2c(=O)c(O)c(-c3ccc4c(c3)OC(c3ccc(O)c(OC)c3)C(CO)O4)oc2c1 (configuration not stated)	5.22	14	5.16	9	5.34	12
COc1cc(O)c2c(=O)c(OC)c(-c3ccc4c(c3)OC(c3ccc(O)c(OC)c3)C(CO)O4)oc2c1 (configuration not stated)	4.82	4	4.65	6	5.16	5
COc1cc(C2Oc3cc([C@H]4Oc5cc(O)cc(O)c5C(=O)[C@@H]4O)ccc3OC2CO)ccc1O (some centres not stated) [SILIBININ]	4.14		4.03		4.37	

Reference: ChEMBL document CHEMBL3763115, “Silibinin derivatives as anti-prostate cancer agents: Synthesis and cell-based evaluations” (Eur J Med Chem, 2016)
